The values that follow come from article PMC2854012 (Cancer chemotherapy and pharmacology, 2009).

Entries after “also recorded” stand apart in the source; their conditions may differ.

In data set [1] the test system is insulin-stimulated glucose transport. Particulars: cited from earlier work.
The nature of data set [2]: Plasma pharmacokinetics of UCN-01 in patients. Type of data set: in vivo, human. In a few lines: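 Heparinized blood drawn in cycle 1 before dosing, 12, 24, 48 and 72 h after infusion start, and 12, 24 and 48 h after infusion end. Cycle 2 sampled pre-dose, at 36 h and 24 h post-end. Plasma spun 1200 x g, 5 min, 4°C, stored -80°C; assayed by HPLC-UV. Noncompartmental analysis: Cmax by inspection; λz from ≥3 terminal points; t1/2 = 0.693/λz; linear-trapezoidal AUC extrapolated by Ct/λz; CL = dose/AUC.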

Data set [3] relates to patients with advanced malignancies. Description: Phase I safety and toxicity, DLT and MTD of UCN-01 with prednisone. Type of data set: in vivo, human. A digest of the protocol:
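Open-label single-arm escalation with 3-6 patients per level. Test compound by continuous IV infusion, 72 h (days 3-5) in cycle 1, then 36 h from day 3; levels 17, 24, 34 mg/m2/24 h. Oral glucocorticoid 60 mg/m2/day, days 1-5; 28-day cycles. Graded by NCI CTC v2.0. DLT: grade 3-4 non-hematologic (separate hyperglycemia rules), grade 4 granulocytopenia or thrombocytopenia. MTD: ≤1 of 6 with DLT.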

Data set [4] shares this test system. Description: Tumor response by RECIST in the phase I trial of UCN-01 with prednisone. It counts as in vivo, human. Particulars: 15 patients. A digest of the protocol:
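Tumor response assessed radiographically every two cycles by RECIST. Patients received continuous IV test compound (72 h in cycle 1, 36 h thereafter) plus oral glucocorticoid 60 mg/m2/day on days 1-5, in 28-day cycles.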

For another data set, the target named is protein kinase C. Particulars: cited from earlier work.
Data set [5] has as its system patients with refractory neoplasms. Particulars: cited from earlier work.
The mark [6] stands for this setting: 15 patients, 55 courses, with prednisone.
Setting [7] is: drug-related adverse events, 15 patients, all dose levels.

For `CN[C@@H]1C[C@H]2O[C@@](C)([C@@H]1OC)n1c3ccccc3c3c4c(c5c6ccccc6n2c5c31)C(=O)NC4` [Staurosporine], in data set [1], the “effect on insulin-stimulated glucose transport” value is listed as “inhibit insulin-stimulated glucose transport”.

For orientation: half-life means the time in which the quantity being followed falls by half. Read a low half-life as rapid decline. By Cmax is commonly meant the highest concentration seen after dosing. One may read the AUC(0-inf) as the area under the concentration-time curve extrapolated to infinity. Low values mean low exposure, high ones high exposure. Broadly, the IC50 is the concentration at which inhibition is half-maximal. As for `CN[C@@H]1C[C@H]2O[C@@](C)([C@@H]1OC)n1c3ccccc3c3c4c(c5c6ccccc6n2c5c31)C(=O)N[C@@H]4O` [UCN-01, 7-hydroxy staurosporine], in data set [2] (cycle 1, 72-h IV infusion, UCN-01 17 mg/m^2/24 h, with prednisone), the “Clearance Mean” value came out at 5.4 mL/h/m^2. For the same compound, in data set [2] (cycle 1, 72-h IV infusion, UCN-01 24 mg/m^2/24 h, with prednisone), the “Clearance Mean” value was found to be 3.1 mL/h/m^2. The “Clearance Mean” value in data set [2] (cycle 1, 72-h IV infusion, UCN-01 34 mg/m^2/24 h, with prednisone) is recorded as 4.2 mL/h/m^2. This compound had a half-life in data set [2] (human, plasma, intravenous, half-life, at the MTD, with prednisone) of about 18.8 days. In data set [2] (human, plasma, intravenous, mean Cmax, at the MTD, with prednisone), the Cmax was about 12 µg/mL. The compound further had an AUC(0-inf) in data set [2] (human, plasma, iv, AUCinf Mean, cycle 1, 72-h IV infusion, UCN-01 17 mg/m^2/24 h, with prednisone) of 3130 µg·h/mL. Further, the maximum concentration (Cmax) in data set [2] (human, plasma, iv, Cmax Mean, cycle 1, 72-h IV infusion, UCN-01 17 mg/m^2/24 h, with prednisone) stood at 10 µg/mL. For the same compound, in data set [2] (range over all dose levels (17, 24 and 34 mg/m^2/24 h x 72 h)), the clearance is on record as 2.13−5.47 mL/h/m^2. In data set [3] (setting [6]), the cumulative toxicities result is recorded as “no cumulative toxicities” and the “grade 4 adverse events” value is “no grade 4 adverse events”. In addition, the “patients developing some grade of hyperglycemia” value in data set [3] (15 patients, with prednisone) is given as “All patients”. Besides, in data set [3] (CIV over 36 h, with prednisone 60 mg/m^2/day for 5 days every cycle), the “MTD and recommended phase II dose, cycle 2 and beyond” value is on record as 36 mg/m^2/cycle. Besides, in data set [3] (combination with prednisone versus single agent on the same schedule), the “reduction in the maximum dose of UCN-01 that could be safely administered” value came out at 44%. Besides, the DLTs entry in data set [3] (dose level 2 (72 mg/m^2 total dose over 72 h for cycle 1 followed by 36 mg/m^2/cycle), six patients) is “without any DLTs”. Further, the “grade 3 hyperglycemia, patients” value in data set [3] (dose level 3 (102 mg/m^2 total dose over 72 h for cycle 1 followed by 51 mg/m^2/cycle)) is recorded as “three”. Further, in data set [3] (dose level 3 (102 mg/m^2 total dose over 72 h for cycle 1 followed by 51 mg/m^2/cycle), six patients), the “DLT: grade 3 hypophosphatemia during cycle 1, patients” value is listed as “Two of the six patients”. Further, in data set [3] (setting [7]), the “Anemia grade 2, No. of patients” value was 2 (1); the “Headache grade 2, No. of patients” value is reported as 2 (1); the “Hyperglycemia grade 2, No. of patients” value is on record as 2 (9); the “Hypoalbuminemia grade 2, No. of patients” value is listed as 2 (2). In addition, in data set [3] (setting [7]), the “Hyponatremia grade 3, No. of patients” value is reported as 3 (1); the “Hypophosphatemia grade 2, No. of patients” value was 2 (6); the “Hypophosphatemia grade 3, No. of patients” value was 3 (4); the “Leucopenia grade 2, No. of patients” value is recorded as 2 (1). Besides, in data set [3] (setting [7]), the “Leucopenia grade 3, No. of patients” value was 3 (1); the “Neutropenia grade 2, No. of patients” value is listed as 2 (1); the “Rash/desquamation grade 2, No. of patients” value is 2 (1); the “Visual (photophobia) grade 2, No. of patients” value is given as 2 (1). The “MTD and recommended phase II dose, cycle 1” value in data set [3] (total dose CIV over 72 h, with prednisone 60 mg/m^2/day for 5 days every cycle) came out at 72 mg/m^2. Moreover, in data set [3] (with prednisone), the GI toxicity entry was “did not observe any significant GI toxicity” and the pulmonary toxicity result is reported as “did not observe any pulmonary toxicity”. Moreover, in data set [4], the “patients with stable disease for longer than two cycles” value was “five” and the “response as defined by RECIST criteria” value was “No objective responses; also recorded: None of the 15 patients had a response”. Besides, the IC50 at protein kinase C was 0.004 to 0.03 µM. Also, the “toxicity at the dose level above the single-agent MTD” value in data set [5] (159 mg/m^2 over 72 h) was “grade 4 hyperglycemia and vomiting”. Moreover, the “MTD, single agent, cycle 1” value in data set [5] (over 72h, same schedule) is given as 127.5 mg/m^2. Moreover, in data set [5] (patient with alk-positive anaplastic large-cell lymphoma), the “duration of prolonged disease stabilization” value was over 2.5 years. The partial response entry in data set [5] (patient with melanoma) was “One partial response”. In data set [5] (supernatant of ultracentrifuged plasma, 24 mg/m^2/day for 3 days), the “"free" UCN-01 levels at the end of infusion” value is given as 200 to 600 nmol/L. Besides, the “MTD, single agent, subsequent cycles” value in data set [5] (total dose administered over 36 h) was 63 mg/m^2.
